Reference: ChEMBL document CHEMBL2157912, “Pyrido[1,2-a]pyrimidin-4-ones as antiplasmodial falcipain-2 inhibitors” (Bioorg Med Chem, 2012)

What was measured:
Plasmodium falciparum [1] = assay: Inhibition of recombinant Plasmodium falciparum falcipain 2 at 10 uM preincubated for 10 mins before addition of Z-Phe-Arg-AMC substrate by fluorescence spectrophotometry
How it was run: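 Soluble recombinant FP-2 (30 nM) preincubated with compound at 10 µM for 10 min at room temperature in 100 mM sodium acetate pH 5.5 with 10 mM DTT. Compound was diluted from DMSO stock. Z-Phe-Arg-AMC was then added (25 µM final), and fluorescence (ex 355/em 460 nm) was followed for 10 min at room temperature. % inhibition = [1 − Ftest/Fcontrol]×100; mean of three independent determinations.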

[2] = Inhibition of recombinant Plasmodium falciparum falcipain 2 incubated with compound for 10 mins before addition of Z-Phe-Arg-AMC substrate by fluorescence spectrophotometry
How it was run: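 FP-2 (30 nM) was preincubated for 10 min at room temperature with a series of fixed compound concentrations (from DMSO stock) in 100 mM sodium acetate pH 5.5, 10 mM DTT. Z-Phe-Arg-AMC was added to 25 µM final and AMC fluorescence (355/460 nm) monitored 10 min. IC50 was determined only for compounds reaching ≥40% inhibition at 10 µM; values are means of three independent determinations.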

Plasmodium falciparum [3] = assay: Inhibition of recombinant Plasmodium falciparum falcipain 2 at 2 uM preincubated for 10 mins before addition of Z-Phe-Arg-AMC substrate by fluorescence spectrophotometry

| Compound | inhibition (Plasmodium falciparum [1]) [%] | IC50 [2] [µM] | inhibition (Plasmodium falciparum [3]) [%] |
| --- | --- | --- | --- |
| COc1ccc(CNC(=O)Nc2cnc3ccccn3c2=O)cc1 | 18 | – | – |
| O=C(Nc1cnc2ccc(Cl)cn2c1=O)N1CCN(c2ccccn2)CC1 | 41 | 12 | – |
| COCCNC(=O)Nc1cnc2cc(C)ccn2c1=O | 63 | 6 | – |
| Cc1ccn2c(=O)c(NC(=O)NCCN3CCOCC3)cnc2c1 | 27 | – | – |
| COc1ccc(N2CCN(C(=O)Nc3cnc4cc(C)ccn4c3=O)CC2)cc1 | 46 | 19 | – |
| Cc1ccn2c(=O)c(NC(=O)OCc3ccccc3)cnc2c1 | 31 | – | – |
| COc1ccc(N2CCN(C(=O)Nc3cnc4ccc(Cl)cn4c3=O)CC2)cc1 | 36 | – | – |
| O=C(Nc1cnc2ccccn2c1=O)OCc1ccccc1 | 12 | – | – |
| Cc1ccn2c(=O)c(C(=O)NCc3ccc(F)cc3)cnc2c1 | 6 | – | – |
| O=C(NCCN1CCOCC1)Nc1cnc2ccc(Cl)cn2c1=O | 68 | 7 | – |
| Cc1ccn2c(=O)c(NC(=O)N3CCN(C(c4ccccc4)c4ccccc4)CC3)cnc2c1 | 23 | – | – |
| CC(=O)NCCNC(=O)Nc1cnc2ccccn2c1=O | 46 | 16 | – |
| COc1ccc(N2CCN(C(=O)Nc3cnc4ccccn4c3=O)CC2)cc1 | 43 | – | – |
| O=C(NCc1ccc2c(c1)OCO2)c1cnc2ccc(Cl)cn2c1=O | 24 | – | – |
| O=C(NCCc1cccs1)Nc1cnc2ccccn2c1=O | 44 | 14 | – |
| Cc1ccn2c(=O)c(NC(=O)NCCc3cccs3)cnc2c1 | 45 | 21 | – |
| Cc1ccn2c(=O)c(NC(=O)N3CCN(c4ccccn4)CC3)cnc2c1 | 37 | – | – |
| O=C(NCCCN1CCOCC1)Nc1cnc2ccccn2c1=O | 25 | – | – |
| O=C(NCc1ccc(Cl)cc1)Nc1cnc2ccccn2c1=O | 39 | – | – |
| O=C(NCCc1cccs1)Nc1cnc2ccc(Cl)cn2c1=O | 42 | 23 | – |
| COCCNC(=O)Nc1cnc2ccccn2c1=O | 31 | – | – |
| Cc1ccn2c(=O)c(NC(=O)OCc3ccccn3)cnc2c1 | 42 | 18 | – |
| O=C(Nc1cnc2ccccn2c1=O)OCc1ccccn1 | 18 | – | – |
| O=C(NCc1ccc2c(c1)OCO2)c1cnc2ccccn2c1=O | 7 | – | – |
| CC(C)C[C@H](NC(=O)[C@H]1O[C@@H]1C(=O)O)C(=O)NCCCCN=C(N)N [E-64] | – | 0.02 | 92 |
| O=C(Nc1cnc2ccccn2c1=O)N1CCN(c2ccccn2)CC1 | 46 | 15 | – |
| CC(=O)NCCNC(=O)Nc1cnc2cc(C)ccn2c1=O | 15 | – | – |
